Published values from different studies.
Compare with care: the assays were run in different laboratories.
Target: Tyrosine-protein kinase Mer (MERTK, Homo sapiens, UniProt Q12866)
Residues used in one study (Q12866 21-999): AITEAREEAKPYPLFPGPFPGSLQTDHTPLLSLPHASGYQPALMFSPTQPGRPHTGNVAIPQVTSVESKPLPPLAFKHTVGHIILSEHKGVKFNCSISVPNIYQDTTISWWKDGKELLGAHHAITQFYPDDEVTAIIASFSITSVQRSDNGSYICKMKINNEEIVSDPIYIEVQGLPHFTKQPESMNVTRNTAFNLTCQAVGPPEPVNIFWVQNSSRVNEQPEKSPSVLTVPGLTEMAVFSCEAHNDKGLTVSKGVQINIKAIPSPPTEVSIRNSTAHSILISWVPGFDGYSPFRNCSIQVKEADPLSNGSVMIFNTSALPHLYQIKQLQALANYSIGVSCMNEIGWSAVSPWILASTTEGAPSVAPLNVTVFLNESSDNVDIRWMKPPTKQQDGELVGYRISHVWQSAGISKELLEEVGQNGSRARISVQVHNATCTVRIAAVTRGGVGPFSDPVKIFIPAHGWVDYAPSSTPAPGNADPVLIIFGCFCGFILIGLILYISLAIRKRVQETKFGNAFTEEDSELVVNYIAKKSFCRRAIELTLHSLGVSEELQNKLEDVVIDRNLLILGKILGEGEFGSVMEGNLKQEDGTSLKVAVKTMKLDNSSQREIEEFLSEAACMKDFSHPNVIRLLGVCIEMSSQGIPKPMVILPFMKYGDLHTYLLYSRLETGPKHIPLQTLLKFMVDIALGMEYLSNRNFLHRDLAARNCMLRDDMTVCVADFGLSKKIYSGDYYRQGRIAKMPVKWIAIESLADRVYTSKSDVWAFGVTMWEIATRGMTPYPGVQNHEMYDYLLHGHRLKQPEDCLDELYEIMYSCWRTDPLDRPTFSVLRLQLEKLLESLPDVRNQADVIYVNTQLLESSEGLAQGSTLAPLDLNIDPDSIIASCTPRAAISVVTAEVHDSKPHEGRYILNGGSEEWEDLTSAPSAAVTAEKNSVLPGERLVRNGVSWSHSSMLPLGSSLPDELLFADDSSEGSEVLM

Structure (SMILES)	observed	mode	technique	concentration	measurement	result
COc1cc2c(N3CCN(C(=O)Nc4ccc(OC(C)C)cc4)CC3)ncnc2cc1OCCCN1CCCCC1	cell-free assay			0.5 µM	remaining signal	106%
CCCOc1ccc([C@H]2[C@H](C(=O)O)[C@@H](c3ccc4c(c3)OCO4)CN2CC(=O)Nc2c(CC)cccc2CC)cc1	cell-free assay		competition with immobilised ligand	1 µM	remaining binding	87%
Cc1ccc(Nc2nccc(N(C)c3ccc4c(C)n(C)nc4c3)n2)cc1S(N)(=O)=O	enzyme activity	inhibitor		0.3 µM	inhibition	32%
CC1(C)NC(=O)c2[nH]c3c(Cl)c(Cl)ccc3c2C1C#N (stereo not drawn)	thermal stability		DSF	10 µM	ΔTm	-1.1 °C
O=C(Nc1cnn(-c2csc(C(=O)NC3COC3)c2)c1)Nc1ccccc1Cl	enzyme activity	inhibitor		5 µM	remaining activity	92.7%
CCCCN(CCCC)C(=O)CN1C[C@@H](c2cc(OC)c3c(c2)OCO3)[C@H](C(=O)O)[C@H]1CC(C)(C)CCC	cell-free assay		competition with immobilised ligand	1 µM	remaining binding	100%
CCN(CC)c1ccc(C2=NNC(=O)CC2C)cc1[N+](=O)[O-] (stereo not drawn)	enzyme activity	inhibitor		10 µM	remaining activity	97%
Cc1ccc(C(=O)NCc2ccsc2)cc1C#Cc1cn(C(C)C)c2ncnc(N)c12	enzyme activity	inhibitor		1 µM	activity vs control	71%
COc1ccc2c(O[C@@H]3C[C@H]4C(=O)N[C@]5(C(=O)O)CC5/C=C\CCCCC[C@H](NC(=O)OC5CCCC5)C(=O)N4C3)cc(-c3csc(NC(=O)C(C)C)n3)nc2c1C (stereo partly drawn)	cell-free assay		competition with immobilised ligand	1 µM	remaining binding	70%
COc1cc2ncnc(Nc3ccc(Oc4ccccc4)cc3C)c2cc1OC	enzyme activity	inhibitor		1 µM	inhibition	87%
Cn1c2c(c3ccc(Cl)c(Cl)c31)C(C#N)C1(CCCC1)NC2=O (stereo not drawn)	thermal stability		DSF	10 µM	ΔTm	-0.5 °C
O=c1cc(-c2cccc3c2Sc2ccccc2S3)oc(N2CCOCC2)c1	enzyme activity	inhibitor		0.5 µM	remaining activity	97%
Cn1c2c(c3ccc(Cl)c(Cl)c31)C(C#N)C(C)(C)NC2=O (stereo not drawn)	thermal stability		DSF	10 µM	ΔTm	-0.9 °C
Cc1cnc(NC2CCOCC2)nc1-n1cnc(C(=O)NC(CN)c2cc(F)cc(Cl)c2)c1 (stereo not drawn)	enzyme activity	inhibitor	radiometric	1 µM	remaining activity	96%
Cn1c2c(c3ccccc31)C(C#N)C(C)(C)NC2=O (stereo not drawn)	thermal stability		DSF	10 µM	ΔTm	0.8 °C
CCCOc1ccc(OC)c(F)c1C(=O)c1ccc(C(=O)N[C@@H]2CNC[C@H]2NC(=O)c2ccc3[nH]ncc3c2)cc1	enzyme activity	inhibitor		10 µM	remaining activity	36%
CN1CCC2(CC1)NC(=O)c1c(c3ccc(Cl)c(Cl)c3n1C)C2C#N (racemic)	thermal stability		DSF	10 µM	ΔTm	-0.4 °C
CNC(=O)c1cc(Oc2ccc(NC(=O)Nc3ccc(Cl)c(C(F)(F)F)c3)cc2)ccn1	enzyme activity	inhibitor		0.3 µM	inhibition	26%
Nc1ncnc2occ(-c3ccc(NC(=O)Nc4cc(C(F)(F)F)ccc4F)cc3)c12	cell-free assay			20 µM	remaining signal	0.25%
CC(C)(C)c1nc2c(s1)c1nc(N)ncc1c1ccc(NS(=O)(=O)c3c(F)cccc3F)c(F)c12	enzyme activity	inhibitor	radiometric	1 µM	remaining activity	124%
CC(C)(O)c1cncc(-c2nc3ccc(F)cc3n2C2CC2)c1	cell-free assay		competition with immobilised ligand	1 µM	remaining binding	96%
CCN(CC)CCNC(=O)c1c(C)[nH]c(/C=C2\C(=O)Nc3ccc(F)cc32)c1C	enzyme activity	inhibitor		0.3 µM	inhibition	94%
O=C(NS(=O)(=O)c1ccc(NCC2CCOCC2)c([N+](=O)[O-])c1)c1ccc(N2CCN(Cc3ccc(C(F)(F)F)cc3-c3ccc(Cl)cc3)CC2)cc1Oc1cnc2[nH]ccc2c1	cell-free assay		competition with immobilised ligand	1 µM	remaining binding	100%
Cn1c2c(Cl)c(Cl)ccc2c2cc(N)[nH]c(=O)c21	thermal stability		DSF	10 µM	ΔTm	0.1 °C
CC(C)CC(=O)N1CCc2nc(-c3ccc(Br)cc3)nc(N(C)Cc3ccccc3)c2C1	cell-free assay		competition with immobilised ligand	0.1 µM	remaining binding	100%
CC(C)(O)[C@H]1CC[C@H](Nc2ccc3ncc(-c4cccc(C(F)(F)F)c4)n3n2)CC1	enzyme activity	inhibitor		1 µM	remaining activity	64.1%
CNCc1ccccc1-c1csc([C@@H](C)Nc2nc(C)nc3cc(OC)c(OC)cc23)c1	cell-free assay		competition with immobilised ligand	1 µM	remaining binding	61%
Cc1ccc(C(=O)Nc2ccc(CN3CCN(C)CC3)c(C(F)(F)F)c2)cc1C#Cc1cnc2cccnn12	enzyme activity			23.5 nM	remaining activity	86%
O=C(NC[C@@H]1[C@H]2CN(C(=O)OCc3cc(C(F)(F)F)cc(C(F)(F)F)c3)C[C@@H]12)c1ccc2[nH]nnc2c1	cell-free assay		competition with immobilised ligand	1 µM	remaining binding	100%
CC/C(=N\NC(=O)NCc1cccc(O)c1)c1ccc(O)c(C)c1O	enzyme activity	inhibitor		0.1 µM	inhibition	5%
